Assay results from ChEMBL document CHEMBL4433213, “Investigation on 2',3'-O-Substituted ATP Derivatives and Analogs as Novel P2X3 Receptor Antagonists” (ACS Med Chem Lett, 2019).
Active and inactive are the calls of the source. The calls are words filed in the database; no cut-off is given here.

Tests used:
[1] = target: T1, P2X purinoceptor 3 (Mus musculus) (UniProt Q3UR32); experiment: Agonist activity at P2X3R in mouse TG sensory neurons assessed as induction of channel current at 10 uM at -65 mV holding potential by whole cell voltage clamp method relative to alpha,beta-meATP
T1 sequence (whole entry): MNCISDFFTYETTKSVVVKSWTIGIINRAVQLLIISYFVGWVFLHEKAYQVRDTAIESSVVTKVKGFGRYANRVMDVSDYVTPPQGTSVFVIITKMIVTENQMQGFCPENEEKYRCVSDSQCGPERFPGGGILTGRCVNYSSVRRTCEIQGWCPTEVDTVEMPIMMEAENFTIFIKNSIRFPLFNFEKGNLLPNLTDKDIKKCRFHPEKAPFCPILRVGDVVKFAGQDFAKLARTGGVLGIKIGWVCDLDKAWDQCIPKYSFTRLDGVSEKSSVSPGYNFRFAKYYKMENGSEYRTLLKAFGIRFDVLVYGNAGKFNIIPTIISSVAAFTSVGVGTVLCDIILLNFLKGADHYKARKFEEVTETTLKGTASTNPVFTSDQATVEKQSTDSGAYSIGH

P2X purinoceptor 2 = target: T2, P2X purinoceptor 2 (Homo sapiens, UniProt Q9UBL9); experiment: Antagonist activity at human P2X2R transfected in human 1321N1 cells assessed as inhibition of ATP-induced calcium influx; assay type: cell-based
T2 sequence (Q9UBL9 whole entry): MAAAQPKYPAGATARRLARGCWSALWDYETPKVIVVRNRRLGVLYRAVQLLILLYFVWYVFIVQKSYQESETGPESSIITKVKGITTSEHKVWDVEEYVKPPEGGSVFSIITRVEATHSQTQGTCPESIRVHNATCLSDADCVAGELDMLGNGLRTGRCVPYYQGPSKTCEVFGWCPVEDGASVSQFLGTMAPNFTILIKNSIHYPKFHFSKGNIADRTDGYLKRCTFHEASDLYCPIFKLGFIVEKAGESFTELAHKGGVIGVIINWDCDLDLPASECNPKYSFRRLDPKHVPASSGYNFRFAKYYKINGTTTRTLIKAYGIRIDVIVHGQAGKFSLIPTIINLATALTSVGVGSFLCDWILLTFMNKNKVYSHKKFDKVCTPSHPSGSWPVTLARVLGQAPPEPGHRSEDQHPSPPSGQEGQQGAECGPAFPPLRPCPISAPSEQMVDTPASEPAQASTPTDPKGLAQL
Method in brief: (§1)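 1321N1 astrocytoma cells stably expressing human P2X1, P2X2, P2X3 or P2X4 receptor. Calcium influx was induced by ATP at the EC80 for each subtype. Results are given as IC50 (μM) or % inhibition at the indicated concentration.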

P2X purinoceptor 3 [2] = target: T3, P2X purinoceptor 3 (Homo sapiens, UniProt P56373); experiment: Antagonist activity at human P2X3R transfected in human 1321N1 cells assessed as inhibition of ATP-induced calcium influx; assay type: cell-based; method in brief: as §1
T3 sequence (P56373 whole entry): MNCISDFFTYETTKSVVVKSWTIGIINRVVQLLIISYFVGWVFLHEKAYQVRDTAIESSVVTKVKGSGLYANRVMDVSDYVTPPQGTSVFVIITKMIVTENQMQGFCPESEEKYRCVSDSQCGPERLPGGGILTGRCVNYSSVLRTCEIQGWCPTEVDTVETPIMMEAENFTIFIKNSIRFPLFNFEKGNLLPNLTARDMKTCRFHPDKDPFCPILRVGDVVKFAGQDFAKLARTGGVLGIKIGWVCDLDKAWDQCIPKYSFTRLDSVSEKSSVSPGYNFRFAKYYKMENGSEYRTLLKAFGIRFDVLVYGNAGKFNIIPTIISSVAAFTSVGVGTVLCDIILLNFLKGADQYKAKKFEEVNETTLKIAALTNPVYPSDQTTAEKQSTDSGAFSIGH

P2X purinoceptor 3 [3] = target: T4, P2X purinoceptor 3 (Mus musculus, UniProt Q3UR32); experiment: Antagonist activity at P2X3R in mouse TG sensory neurons assessed as inhibition of P2X3R agonist alpha,beta-meATP-induced current at -65 mV holding potential by whole cell voltage clamp method
T4 sequence (Q3UR32 whole entry): T1 sequence (whole entry)
Method in brief: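 Mouse trigeminal sensory neurons were recorded by whole-cell patch clamp. Test compound (0.001–10 μM) was applied before 10 μM α,β-meATP, and inhibition of the agonist-evoked P2X3 current was measured. IC50 was taken from concentration–inhibition curves. N = 5–6 cells.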

[4] = target: T5, P2X purinoceptor 7 (Homo sapiens) (UniProt Q99572); experiment: Antagonist activity at human P2X7R transfected in human 1321N1 cells assessed as inhibition of Bz-ATP-induced calcium influx relative to control; assay type: cell-based; details: concentration not given here
T5 sequence (whole entry): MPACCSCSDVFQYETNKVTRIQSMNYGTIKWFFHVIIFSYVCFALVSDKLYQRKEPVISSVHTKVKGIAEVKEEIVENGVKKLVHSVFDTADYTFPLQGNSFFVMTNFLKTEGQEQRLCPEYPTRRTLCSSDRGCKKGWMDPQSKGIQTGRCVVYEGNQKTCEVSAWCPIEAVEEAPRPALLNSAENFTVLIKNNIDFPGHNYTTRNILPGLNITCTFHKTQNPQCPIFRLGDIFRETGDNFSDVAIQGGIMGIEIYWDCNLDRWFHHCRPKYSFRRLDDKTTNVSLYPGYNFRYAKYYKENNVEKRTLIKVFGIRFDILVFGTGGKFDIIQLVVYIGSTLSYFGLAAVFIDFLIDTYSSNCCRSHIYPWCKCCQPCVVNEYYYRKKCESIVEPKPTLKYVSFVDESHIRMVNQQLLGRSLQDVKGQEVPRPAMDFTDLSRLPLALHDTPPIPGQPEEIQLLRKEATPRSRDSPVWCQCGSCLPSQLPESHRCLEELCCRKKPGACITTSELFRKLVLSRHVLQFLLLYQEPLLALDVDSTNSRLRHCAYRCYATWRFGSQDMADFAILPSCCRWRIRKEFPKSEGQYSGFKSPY

P2X purinoceptor 4 = target: T6, P2X purinoceptor 4 (Homo sapiens, UniProt Q99571); experiment: Antagonist activity at human P2X4R transfected in human 1321N1 cells assessed as inhibition of ATP-induced calcium influx; assay type: cell-based; method in brief: as §1
T6 sequence (Q99571 whole entry): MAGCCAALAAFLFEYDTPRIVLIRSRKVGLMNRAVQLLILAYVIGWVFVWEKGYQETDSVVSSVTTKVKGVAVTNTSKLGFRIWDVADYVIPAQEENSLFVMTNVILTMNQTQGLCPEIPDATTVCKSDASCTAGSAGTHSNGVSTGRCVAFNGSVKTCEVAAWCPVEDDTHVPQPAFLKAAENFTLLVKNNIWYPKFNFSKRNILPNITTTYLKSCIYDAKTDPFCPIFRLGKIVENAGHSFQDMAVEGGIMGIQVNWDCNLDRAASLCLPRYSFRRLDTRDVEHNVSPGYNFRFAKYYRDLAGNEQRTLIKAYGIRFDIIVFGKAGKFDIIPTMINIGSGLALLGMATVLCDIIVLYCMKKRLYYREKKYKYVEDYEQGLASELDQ

P2X purinoceptor 7 = target: T7, P2X purinoceptor 7 (Homo sapiens, UniProt Q99572); experiment: Antagonist activity at human P2X7R transfected in human 1321N1 cells assessed as inhibition of Bz-ATP-induced calcium influx; assay type: cell-based
T7 sequence (Q99572 whole entry): T5 sequence (whole entry)

[5] = target: T8, P2X purinoceptor 2 (Homo sapiens) (UniProt Q9UBL9); experiment: Antagonist activity at human P2X2R transfected in human 1321N1 cells assessed as inhibition of ATP-induced calcium influx relative to control; assay type: cell-based; details: concentration not given here; method in brief: as §1
T8 sequence (whole entry): T2 sequence (Q9UBL9 whole entry)

Row | SMILES | Activity [1] | IC50 (P2X purinoceptor 2) | IC50 (P2X purinoceptor 3 [2]) | IC50 (P2X purinoceptor 3 [3]) | inhibition [4] | IC50 (P2X purinoceptor 4) | IC50 (P2X purinoceptor 7) | inhibition [5]
1 | CC1(C)O[C@@H]2[C@H](O1)[C@@H](COP(=O)(O)OP(=O)(O)OP(=O)(O)O)O[C@H]2n1cnc2c(N)ncnc21 | inactive | > 100 µM | 4.11 µM | 0.024 µM | 5% | 48 µM | > 100 µM | 6%
2 | Nc1ncnc2c1ncn2[C@@H]1O[C@H](COP(=O)(O)OP(=O)(O)OP(=O)(O)O)[C@H]2OCO[C@H]21 | inactive | > 100 µM | > 100 µM | > 1 µM | 21% | > 100 µM | > 100 µM | 36%
3 | Nc1ncnc2c1ncn2[C@@H]1O[C@H](COP(=O)(O)CP(=O)(O)OP(=O)(O)O)[C@H]2OC3(CCCCC3)O[C@H]21 | inactive | > 100 µM | 17.5 µM | 0.127 µM | -1% | > 100 µM | > 100 µM | 9%
